This note sets out measurements from ChEMBL document CHEMBL1122690, “Synthesis of potential antifilarial agents. 1-(5-Benzoylbenzimidazol-2-yl)-3-alkyl- and -arylureas” (1984).

What all share (type): functional
Experiment [1] concerns Brugia pahangi. The experiment in a line: Antifilarial activity (percent reduction of live Brugia pahangi at necropsy relative to controls) was evaluated at dose of 100 mg/kg/day administered subcutaneously. The settings on record: route subcutaneous. The procedure, abridged:
(§1)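 Male jirds (Meriones unguiculatus) carrying adult Brugia pahangi and Litomosoides carinii. Infection was by intraperitoneal inoculation of 24-25 L. carinii larvae 76–133 days before treatment, followed by 49-50 immature B. pahangi. Dosing was daily for 5 days. Necropsy was 55–70 days after the first dose, with a search of the pleural and peritoneal cavities. Live adult worms were scored as % reduction versus controls, usually averaged over 3 animals.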

For experiment [2], the system named is Litomosoides carinii. The experiment in a line: Antifilarial activity (percent reduction of live Litomosoides carinii at necropsy relative to controls) was evaluated at dose of 100 mg/kg/day administered subcutaneously. The settings on record: route subcutaneous. The method in brief:
as §1

The subject of experiment [3] is Litomosoides carinii. The experiment in a line: Antifilarial activity (percent reduction of live Litomosoides carinii at necropsy relative to controls) was evaluated at dose of 100 mg/kg/day administered perorally. The settings on record: route oral; in the assay text read “25 mg/kg/day” for “100 mg/kg/day”. The method in brief: as §1
Experiment [4] deals with Brugia pahangi. The experiment in a line: Antifilarial activity (percent reduction of live Brugia pahangi at necropsy relative to controls) was evaluated at dose of 25 mg/kg/day administered subcutaneously. The settings on record: route subcutaneous. The procedure, abridged:
as §1

The test system of experiment [5] is Brugia pahangi. The experiment in a line: Antifilarial activity (percent reduction of live Brugia pahangi at necropsy relative to controls) was evaluated at dose of 6.25 mg/kg/day administered subcutaneously. The settings on record: route subcutaneous. The procedure, abridged: as §1
Experiment [6] has as its system Litomosoides carinii. The experiment in a line: Antifilarial activity (percent reduction of live Litomosoides carinii at necropsy relative to controls) was evaluated at dose of 25 mg/kg/day administered subcutaneously. The settings on record: route subcutaneous. The method in brief:
as §1

Experiment [7] has as its system Litomosoides carinii. The experiment in a line: Antifilarial activity (percent reduction of live Litomosoides carinii at necropsy relative to controls) was evaluated at dose of 6.25 mg/kg/day administered subcutaneously. The settings on record: route subcutaneous. The procedure, abridged: as §1
In experiment [8] the test system is Brugia pahangi. The experiment in a line: Antifilarial activity (percent reduction of live Brugia pahangi at necropsy relative to controls) was evaluated at dose of 1.56 mg/kg/day administered subcutaneously. The settings on record: route subcutaneous. The method in brief: as §1
Experiment [9] has as its system Litomosoides carinii. The experiment can be described thus: Antifilarial activity (percent reduction of live Litomosoides carinii at necropsy relative to controls) was evaluated at dose of 1.56 mg/kg/day administered subcutaneously. The settings on record: route subcutaneous. The method in brief: as §1

Turning to `O=C(Nc1ccc([N+](=O)[O-])cc1)Nc1nc2cc(C(=O)c3ccccc3)ccc2[nH]1`, the Reduction in the experiment with Brugia pahangi [1] was 9%; with Litomosoides carinii [2] it was 0%.

With `O=C(Nc1ccccc1)Nc1nc2cc(C(=O)c3ccccc3)ccc2[nH]1`, the Reduction is reported as 0% with Brugia pahangi [1] and 66% in the experiment on Litomosoides carinii [2].

In turn, `Cc1ccc(C(=O)Nc2ccc(S(=O)(=O)O)c3cc(S(=O)(=O)O)cc(S(=O)(=O)O)c23)cc1NC(=O)c1cccc(NC(=O)Nc2cccc(C(=O)Nc3cc(C(=O)Nc4ccc(S(=O)(=O)O)c5cc(S(=O)(=O)O)cc(S(=O)(=O)O)c45)ccc3C)c2)c1` [SURAMIN] registered a Reduction with Litomosoides carinii [3] of 71%.

For `CN(C)C(=O)Nc1nc2cc(C(=O)c3ccccc3)ccc2[nH]1`, the Reduction in the experiment with Brugia pahangi [1] is on record as 100%; with Brugia pahangi [4], 0%; in the experiment on Brugia pahangi [5], 0%; with Litomosoides carinii [2], 100%; in the experiment with Litomosoides carinii [6], 87%; in the experiment with Litomosoides carinii [7], 61%.

For the molecule `CCCNC(=O)Nc1nc2cc(C(=O)c3ccccc3)ccc2[nH]1`, the Reduction with Brugia pahangi [1] and in the experiment on Litomosoides carinii [2] was 0% in each case.

`O=C(Nc1ccc(Cl)c(Cl)c1)Nc1nc2cc(C(=O)c3ccccc3)ccc2[nH]1`: the Reduction with Brugia pahangi [1] stood at 0%; in the experiment with Litomosoides carinii [2], 9%.

As to `O=C(NCCO)Nc1nc2cc(C(=O)c3ccccc3)ccc2[nH]1`, the Reduction with Brugia pahangi [1] was found to be 15%; in the experiment on Litomosoides carinii [2] it was 20%.

Turning to `O=C(Nc1nc2cc(C(=O)c3ccccc3)ccc2[nH]1)Nc1ccccc1F`, the Reduction in the experiment on Brugia pahangi [1] and in the experiment on Litomosoides carinii [2] was 0% in each case.

With `Cc1ccc(NC(=O)Nc2nc3cc(C(=O)c4ccccc4)ccc3[nH]2)cc1`, the Reduction in the experiment on Brugia pahangi [1] stood at 0%; in the experiment with Litomosoides carinii [2] it was 27%.

As for `O=C(Nc1cccc([N+](=O)[O-])c1)Nc1nc2cc(C(=O)c3ccccc3)ccc2[nH]1`, the Reduction with Brugia pahangi [1] is 0%; with Litomosoides carinii [2], 32%.

On to `Cc1cccc(NC(=O)Nc2nc3cc(C(=O)c4ccccc4)ccc3[nH]2)c1`, for which the Reduction in the experiment on Brugia pahangi [1] and in the experiment with Litomosoides carinii [2] was 0% in each case.

With `CN1CCN(C(=O)Nc2nc3cc(C(=O)c4ccccc4)ccc3[nH]2)CC1`, the Reduction in the experiment with Brugia pahangi [1] and in the experiment on Litomosoides carinii [2] was 0% throughout.

For the molecule `O=C(Nc1ccc(F)cc1)Nc1nc2cc(C(=O)c3ccccc3)ccc2[nH]1`, the Reduction in the experiment on Brugia pahangi [1] is reported as 6%; in the experiment with Litomosoides carinii [2] it was 66%.

As for `O=C(Nc1nc2cc(C(=O)c3ccccc3)ccc2[nH]1)Nc1ccccc1[N+](=O)[O-]`, the figures for the Reduction with Brugia pahangi [1] and in the experiment with Litomosoides carinii [2] were 6% and 0%, respectively.

On to `COC(=O)Nc1nc2cc(C(=O)c3ccccc3)ccc2[nH]1` [MEBENDAZOLE], for which the Reduction with Brugia pahangi [8] came to 12.5%; in the experiment on Brugia pahangi [4], 100%; with Brugia pahangi [5], 100%; in the experiment with Litomosoides carinii [6] it was 100%; with Litomosoides carinii [7] it was 100%; in the experiment on Litomosoides carinii [9], 97%.
